This is an account of results in ChEMBL document CHEMBL1240366, “Blockade of X4-tropic HIV-1 cellular entry by GSK812397, a potent noncompetitive CXCR4 receptor antagonist” (Antimicrob Agents Chemother, 2010).

Data set [1] has as its target Angiotensin-converting enzyme (Homo sapiens, UniProt P12821). In words: Inhibition of ACE.
Data set [2] has as its target Voltage-gated inwardly rectifying potassium channel KCNH2 (Homo sapiens, UniProt Q12809). In words: Inhibition of human ERG up to 10 uM.
For data set [3], the target named is C-X-C chemokine receptor type 4 (Homo sapiens) (UniProt P61073). Briefly: Inhibition of CXCR4-mediated chemotaxis in SDF1-stimulated human U937 cells treated 15 mins before SDF1 challenge measured after 2 hrs by luminescence assay relative to control. In kind it is cell-based. The conditions noted are these: U-937. The method, boiled down:
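U937 cells (endogenous CXCR4) in RPMI with 2% FCS and 10 mM HEPES, 5 × 10^6 cells/ml, preincubated 15 min with compound, then placed above a 5.0 μm filter. The lower chamber held the same compound concentration plus SDF-1. Migration ran 2 h. Migrated cells were quantified by ATP luminescence. Viability was checked under identical conditions. For mode of action, SDF-1 concentration-response curves were run at increasing compound concentrations.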

Data set [4] relates to Human immunodeficiency virus 1. In words: Antiviral activity against HIV1 isolate 05-121776 assessed as inhibition of viral replication after 7 days by scintillation counting. In kind it is functional, organism-based. The note with it: Human immunodeficiency virus 1, isolate 05-121776, 168 h.
For data set [5], the system named is Human immunodeficiency virus 1. Briefly: Antiviral activity against HIV1 isolate 05-121784 assessed as inhibition of viral replication after 7 days by scintillation counting. The conditions noted are these: Human immunodeficiency virus 1, isolate 05-121784, 168 h. The format is functional, organism-based.
A short description of data set [6]: Oral bioavailability in mouse at 3 mg/kg administered as single dose after 24 hrs by liquid chromatography-mass spectroscopy. The format is ADME, organism-based. The conditions noted are these: in vivo.
Data set [7] can be described thus: Half life in rat at 3 mg/kg, po administered as single dose by liquid chromatography-mass spectroscopy. The format is ADME, organism-based. The note with it: in vivo. Further details: dose 3 mg/kg, route oral; call rule not given here.
Data set [8] is described as follows: Clearance in mouse at 1 mg/kg, iv administered as single dose after 24 hrs by liquid chromatography-mass spectroscopy. In kind it is ADME, organism-based. The arrangement: dose 1 mg/kg, route intravenous. The conditions noted are these: in vivo. The method, boiled down:
(§1)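 Single intravenous dose of 1 mg/kg. Plasma was sampled at serial times over 24 h and measured by LC-MS/MS. Clearance was derived by pharmacokinetic analysis.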

For data set [9], the system named is Human immunodeficiency virus 1. Briefly: Antiviral activity against HIV1 isolate 05-121799 assessed as inhibition of viral replication after 7 days by scintillation counting. The format is functional, organism-based. The conditions noted are these: Human immunodeficiency virus 1, isolate 05-121799, 168 h.
The subject of data set [10] is Human immunodeficiency virus 1. In words: Antiviral activity against HIV1 isolate 05-121789 assessed as inhibition of viral replication after 7 days by scintillation counting. In kind it is functional, organism-based. The conditions noted are these: Human immunodeficiency virus 1, isolate 05-121789, 168 h.
Data set [11] can be described thus: Clearance in rat at 1 mg/kg, iv administered as single dose after 24 hrs by liquid chromatography-mass spectroscopy. The format is ADME, organism-based. The arrangement: dose 1 mg/kg, route intravenous. The conditions noted are these: in vivo. The method, boiled down:
as §1

For data set [12], the target named is C-X-C chemokine receptor type 4 (Homo sapiens) (UniProt P61073). Briefly: Antagonist activity at human CXCR4 expressed in HEK293 cells assessed as inhibition of SDF1-induced increase in intracellular calcium level treated 15 mins before agonist challenge measured after 1 hr by FLIPR assay. In kind it is functional, cell-based.
C-X-C chemokine receptor type 4 (Homo sapiens), sequence (P61073 whole entry): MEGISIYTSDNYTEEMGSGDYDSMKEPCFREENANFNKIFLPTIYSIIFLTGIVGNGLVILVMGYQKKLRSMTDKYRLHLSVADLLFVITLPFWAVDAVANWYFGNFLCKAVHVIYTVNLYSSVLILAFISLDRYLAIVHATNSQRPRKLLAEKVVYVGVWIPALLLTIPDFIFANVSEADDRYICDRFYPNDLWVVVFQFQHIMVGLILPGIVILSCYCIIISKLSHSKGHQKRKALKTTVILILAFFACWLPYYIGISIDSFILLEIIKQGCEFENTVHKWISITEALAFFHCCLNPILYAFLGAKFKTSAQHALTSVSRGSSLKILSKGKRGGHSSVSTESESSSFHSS
The subject of data set [13] is Human immunodeficiency virus 1. In words: Antiviral activity against HIV1 isolate 05-121794 assessed as inhibition of viral replication after 7 days by scintillation counting. The format is functional, organism-based. The conditions noted are these: Human immunodeficiency virus 1, isolate 05-121794, 168 h.
Data set [14] deals with Human immunodeficiency virus 1. Briefly: Antiviral activity against HIV1 isolate 05-121781 assessed as inhibition of viral replication after 7 days by scintillation counting. The note with it: Human immunodeficiency virus 1, isolate 05-121781, 168 h. In kind it is functional, organism-based.
Data set [15] relates to Human immunodeficiency virus 1. Briefly: Antiviral activity against HIV1 isolate 05-121775 assessed as inhibition of viral replication after 7 days by scintillation counting. In kind it is functional, organism-based. The note with it: Human immunodeficiency virus 1, isolate 05-121775, 168 h.
The subject of data set [16] is Human immunodeficiency virus 1. Briefly: Antiviral activity against HIV1 isolate 05-121802 assessed as inhibition of viral replication after 7 days by scintillation counting. The format is functional, organism-based. The conditions noted are these: Human immunodeficiency virus 1, isolate 05-121802, 168 h.

pIC50: −log10 of the molar value.

Angiotensin-converting enzyme, sequence (P12821 whole entry): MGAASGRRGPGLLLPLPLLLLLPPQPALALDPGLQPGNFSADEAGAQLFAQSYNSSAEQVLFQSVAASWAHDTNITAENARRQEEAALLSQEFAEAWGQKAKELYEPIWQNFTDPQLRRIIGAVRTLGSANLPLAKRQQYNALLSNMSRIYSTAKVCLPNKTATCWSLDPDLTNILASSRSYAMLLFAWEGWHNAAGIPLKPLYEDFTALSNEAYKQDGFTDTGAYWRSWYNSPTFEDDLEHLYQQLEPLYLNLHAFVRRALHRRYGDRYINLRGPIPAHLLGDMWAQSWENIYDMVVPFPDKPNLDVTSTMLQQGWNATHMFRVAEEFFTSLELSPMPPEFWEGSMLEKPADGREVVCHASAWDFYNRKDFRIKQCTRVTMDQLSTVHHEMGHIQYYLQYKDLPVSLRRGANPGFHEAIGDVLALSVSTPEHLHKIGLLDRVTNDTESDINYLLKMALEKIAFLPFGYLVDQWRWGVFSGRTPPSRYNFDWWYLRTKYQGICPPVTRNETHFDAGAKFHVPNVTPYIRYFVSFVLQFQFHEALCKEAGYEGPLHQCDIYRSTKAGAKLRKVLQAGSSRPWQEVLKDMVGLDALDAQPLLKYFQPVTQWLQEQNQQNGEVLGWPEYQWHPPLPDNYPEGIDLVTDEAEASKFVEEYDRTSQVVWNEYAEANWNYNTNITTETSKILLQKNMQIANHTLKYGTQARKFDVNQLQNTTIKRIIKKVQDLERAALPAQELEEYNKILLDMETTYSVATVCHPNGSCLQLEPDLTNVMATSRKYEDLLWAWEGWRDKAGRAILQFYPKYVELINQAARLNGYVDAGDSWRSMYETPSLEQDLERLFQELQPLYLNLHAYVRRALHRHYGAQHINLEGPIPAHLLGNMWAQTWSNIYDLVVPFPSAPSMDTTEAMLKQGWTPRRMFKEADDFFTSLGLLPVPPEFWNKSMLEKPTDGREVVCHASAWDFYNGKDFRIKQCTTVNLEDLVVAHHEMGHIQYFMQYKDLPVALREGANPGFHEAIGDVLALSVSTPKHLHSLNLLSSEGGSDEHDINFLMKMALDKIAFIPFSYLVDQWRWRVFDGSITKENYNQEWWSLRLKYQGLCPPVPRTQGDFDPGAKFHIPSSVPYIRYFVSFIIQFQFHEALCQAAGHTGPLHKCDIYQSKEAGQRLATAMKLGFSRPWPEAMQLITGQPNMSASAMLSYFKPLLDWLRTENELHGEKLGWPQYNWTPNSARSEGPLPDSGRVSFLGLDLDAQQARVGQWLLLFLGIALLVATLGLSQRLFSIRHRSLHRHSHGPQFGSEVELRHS
Voltage-gated inwardly rectifying potassium channel KCNH2, sequence (Q12809 whole entry): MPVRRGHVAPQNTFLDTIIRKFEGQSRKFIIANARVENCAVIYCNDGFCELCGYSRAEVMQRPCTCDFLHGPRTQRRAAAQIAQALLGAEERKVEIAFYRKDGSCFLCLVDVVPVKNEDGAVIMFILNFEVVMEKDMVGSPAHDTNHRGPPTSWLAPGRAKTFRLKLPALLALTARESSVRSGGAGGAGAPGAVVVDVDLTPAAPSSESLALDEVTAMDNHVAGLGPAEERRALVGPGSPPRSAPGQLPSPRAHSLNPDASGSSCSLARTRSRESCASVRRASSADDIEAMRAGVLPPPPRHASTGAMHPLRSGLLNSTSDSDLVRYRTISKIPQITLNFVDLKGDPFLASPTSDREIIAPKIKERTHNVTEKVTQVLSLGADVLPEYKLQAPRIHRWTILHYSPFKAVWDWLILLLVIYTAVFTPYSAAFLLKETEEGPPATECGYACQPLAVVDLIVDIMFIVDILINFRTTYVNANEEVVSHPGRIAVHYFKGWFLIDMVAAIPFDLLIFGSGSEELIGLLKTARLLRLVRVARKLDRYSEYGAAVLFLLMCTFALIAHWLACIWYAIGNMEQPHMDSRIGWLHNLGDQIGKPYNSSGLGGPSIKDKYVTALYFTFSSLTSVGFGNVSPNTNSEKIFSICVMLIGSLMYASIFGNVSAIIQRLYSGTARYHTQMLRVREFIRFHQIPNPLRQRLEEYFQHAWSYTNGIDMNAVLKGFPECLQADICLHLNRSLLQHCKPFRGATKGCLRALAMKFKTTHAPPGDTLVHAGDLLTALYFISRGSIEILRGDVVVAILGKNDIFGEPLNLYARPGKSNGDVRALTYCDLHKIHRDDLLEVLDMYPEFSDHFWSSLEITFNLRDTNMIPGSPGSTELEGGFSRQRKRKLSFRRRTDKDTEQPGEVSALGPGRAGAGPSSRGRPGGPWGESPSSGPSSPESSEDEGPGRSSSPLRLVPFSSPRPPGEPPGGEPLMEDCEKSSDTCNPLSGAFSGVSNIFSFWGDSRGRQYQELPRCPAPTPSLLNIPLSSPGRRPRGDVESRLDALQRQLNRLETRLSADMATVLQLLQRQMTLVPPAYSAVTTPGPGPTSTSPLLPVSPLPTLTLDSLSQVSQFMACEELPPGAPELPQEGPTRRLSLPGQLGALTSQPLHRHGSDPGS

With `CN1CCN(c2cccc3nc(CN(C)[C@H]4CCCc5cccnc54)c(CO)n23)CC1`, the pIC50 was 6.71 in [1]; 9.00 in data set [4]; 9.00 in [5]; 9.00 in data set [9]; 9.00 in data set [10]; 9.00 in [13]. Also, the pIC50 in data set [14], in [15] and in [16] was 9.00 in each case. The “inhibition (INH)” value in [2] is on record as “Not Active”. Further, the inhibition in data set [3] came out at 109%. The same compound showed a bioavailability in [6] of 10%. In data set [7], the half-life is 8.6 h. Besides, the results for the clearance in data set [8] and in [11] were 15.9 mL/min/kg and 4.5 mL/min/kg, respectively. In addition, in [12], the Activity result is “Dose-dependent effect”.
